# Legend:
# [1] = test system: dogs with spontaneously-arising glioma and meningioma; type: in vivo, dog; conditions: six dogs
# Method in brief: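 Dogs with spontaneously arising glioma or meningioma received the oral test compound together with conventional therapies. Tolerability was assessed, with serial clinical and MRI outcome assessments.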
# [2] = test system: canine, human, and murine glioma cell lines; experiment: In vitro sensitivity of glioma cell lines; type: cell-based; conditions: monotherapy, biologically relevant exposures
# Method in brief: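 Murine, canine and human glioma cell lines were tested for in vitro sensitivity to the test compound and to radiation, each given as monotherapy. PC-3 expression in the same lines was also evaluated.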
# dogs with MUE = experiment: Retrospective survival of dogs with MUE given cytarabine CRI; type: in vivo, dog; conditions: 22 dogs, at least 1 CRI treatment; range 61 – 1312
# [3] = test system: healthy purpose-bred cats; conditions: in vivo
# thyroid TT4 response = experiment: TSH stimulation test, serum TT4; type: in vivo, dog; conditions: 6 dogs, oral hydrocortisone for 90 days
# diabetic cats = experiment: One-year randomized trial of insulin types in diabetic cats; type: in vivo, cat; conditions: BID insulin, glargine=24, PZIR=22
# dogs with EPI = experiment: Oral cobalamin supplementation in dogs with EPI, serum cobalamin; type: in vivo, dog; conditions: daily cyanocobalamin tablets, 28–199 days; 10 dogs; at inclusion 204
# Method in brief: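 Dogs entered with EPI diagnosed by subnormal serum cTLI (reference 5–35 μg/L) and an initial serum cobalamin of 350 ng/L or less (reference 234–811 ng/L). All received daily oral cyanocobalamin tablets at 1 mg/tablet.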
compound,measurement,setting,value
C=CCc1cccc(/C=N/NC(=O)CN2CCN(Cc3ccccc3)CC2)c1O [PAC‐1],partial responses,[1],3 dogs
same,in vitro sensitivity of glioma cell lines,[2],show in vitro sensitivity
Nc1ccn([C@@H]2O[C@H](CO)[C@@H](O)[C@@H]2O)c(=O)n1 [cytarabine],"Survival, median",dogs with MUE,258.5 days
Cc1cccc([C@H](C)c2cnc[nH]2)c1C [dexmedetomidine],cats with successful emesis,[3],58%
C[C@]12CCC(=O)C=C1CC[C@@H]1[C@@H]2[C@@H](O)C[C@@]2(C)[C@H]1CC[C@]2(O)C(=O)CO [hydrocortisone],mean basal serum TT4 concentration,thyroid TT4 response,0.32 µg/dL
PZIR: human-recombinant protamine zinc insulin,cats achieving remission,diabetic cats,23%
cyanocobalamin [CBL],median serum CBL concentration after supplementation,dogs with EPI,"1,113 ng/L"
